From ChEMBL document CHEMBL1153140, “Piperidyl amides as novel, potent and orally active mGlu5 receptor antagonists with anxiolytic-like activity” (Bioorg Med Chem Lett, 2010)
Values after ≈ are worked out from the molar mass of the structure shown. One block for each compound: values may come before it. Active and inactive are the calls of the source. The rule behind the calls is not given here.

How the values were obtained:
[1] = target: T1, Metabotropic glutamate receptor 5 (Homo sapiens, UniProt P41594); assay: Antagonist activity at human mGluR5 assessed as inhibition of glutamate-induced elevation of intracellular calcium concentration; assay type: functional, cell-based
[2] = Intrinsic clearance in rat liver microsomes; assay type: ADME, Microsome
[3] = Aqueous solubility at pH 6.8; assay type: physicochemical
How it was run: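 Solubility measured at pH 6.8 by a dissolution template potentiometric titration approach, expressed in mg/L.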

[4] = Intrinsic clearance in human liver microsomes; assay type: ADME, Microsome
[5] = target: T1, Metabotropic glutamate receptor 5; assay: Antagonist activity at human mGluR5 assessed as inhibition of quisqualate-induced intracellular inositol phosphate accumulation; assay type: functional, cell-based
[6] = target: Metabotropic glutamate receptor 5 (Rattus norvegicus, UniProt P31424); assay: Displacement of [3H]ABP688 from mGluR5 in rat brain cortex; assay type: tissue-based
Mus musculus = assay: Anxiolytic-like activity in mouse assessed as reduction of stress-induced hyperthermia at 3 to 10 mg/kg, po; assay type: functional, organism-based
[7] = Mean retention time in Sprague-Dawley rat at 10 umol/kg, iv; assay type: ADME, organism-based; details: in vivo
How it was run: (§1)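 Single iv bolus of 10 µmol/kg in Sprague-Dawley rats, n = 3 per group. Plasma concentration-time profile analysed for AUC, clearance, first and second elimination half-lives, MRT and Vss. Brain/plasma AUC ratio also determined.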

[8] = Tmax in Sprague-Dawley rat at 30 umol/kg, po; assay type: ADME, organism-based; details: in vivo
How it was run: (§2)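 Sprague-Dawley rats (n = 3/group) dosed orally once at 30 µmol/kg. Plasma Cmax, Tmax and AUC determined.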

[9] = Ratio of drug level in brain to plasma in Sprague-Dawley rat at 10 umol/kg, iv; assay type: ADME
How it was run: (§3)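 Single-dose pharmacokinetic study in Sprague-Dawley rats, n = 3 per group, given one oral or one iv bolus dose. Drug concentrations were followed over time in plasma and brain. The ratio is the brain AUC divided by the plasma AUC.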

[10] = target: Metabotropic glutamate receptor 7 (Homo sapiens, UniProt Q14831); assay: Inhibition of human mGluR7
[11] = Clearance in Sprague-Dawley rat at 10 umol/kg, iv; assay type: ADME, organism-based; details: in vivo; how it was run: as §1
[12] = First elimination Half life in Sprague-Dawley rat at 10 umol/kg, iv; assay type: ADME, organism-based; details: in vivo, read-out: beta t1/2 (converted); how it was run: as §1
[13] = target: Metabotropic glutamate receptor 2 (Homo sapiens, UniProt Q14416); assay: Inhibition of human mGluR2
[14] = target: T1, Metabotropic glutamate receptor 5; assay: Displacement of [3H]ABP688 from human recombinant mGluR5 expressed in CHO cells; assay type: cell-based
[15] = Volume of distribution at steady state in Sprague-Dawley rat at 10 umol/kg, iv; assay type: ADME, organism-based; details: in vivo, read-out: Vdss; how it was run: as §1
[16] = Displacement of radioligand from glutamate binding site of kinate receptor in rat brain membrane; assay type: cell membranes
How it was run: (§4)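 Radioligand displacement in rat brain membranes: AMPA (glutamate site), kainate (glutamate site) and NMDA (glutamate and glycine sites).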

Rattus norvegicus [17] = assay: Anxiolytic-like activity in water-deprived rat assessed as increase in electrical shock-stimulated lick at 10 to 30 mg/kg, po administered 1 hr before test by Vogel conflict test; assay type: functional, organism-based
Brain = assay: Drug level in rat brain at 2 mg/kg; assay type: ADME, organism-based; parameters: dose 2 mg/kg; details: in vivo
How it was run: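 In a fear-potentiated startle run at 0.08–30 mg/kg po, rats were sacrificed immediately after testing. Brains were removed and drug concentration measured by HPLC, reported as mean ± SEM per dose group.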

[18] = AUC in Sprague-Dawley rat at 30 umol/kg, po; assay type: ADME, organism-based; details: plasma; how it was run: as §2
[19] = Second elimination Half life in Sprague-Dawley rat at 10 umol/kg, iv; assay type: ADME, organism-based; details: in vivo, read-out: beta t1/2 (converted); how it was run: as §1
Rattus norvegicus [20] = species: Rattus norvegicus; assay: Anxiolytic-like activity in rat assessed as reduction in electric foot shock-induced fear-potentiation startle; assay type: functional, organism-based
How it was run: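 Rats fear-conditioned by 20 pairings of light (5 s) with footshock (0.5 mA, 0.5 s) on two successive days. On day 3, oral dosing (3–30 mg/kg, n = 10/group). 1 h later, startle to a noise burst measured with and without light, 12 presentations each; FPS taken as the difference. Multifactorial ANOVA with Dunnett post-hoc.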

Rattus norvegicus [21] = assay: Anxiolytic-like activity in water-deprived rat assessed as increase in electrical shock-stimulated lick at 3 mg/kg, po administered 1 hr before test by Vogel conflict test; assay type: functional, organism-based; parameters: dose 3 mg/kg
[22] = target: Metabotropic glutamate receptor 1 (Homo sapiens, UniProt Q13255); assay: Inhibition of human mGluR1
[23] = Ratio of drug level in brain to plasma in Sprague-Dawley rat at 30 umol/kg, po; assay type: ADME; how it was run: as §3
Glutamate NMDA receptor = assay: Displacement of radioligand from glutamate and glycine binding site of NMDA receptor in rat brain membrane; assay type: cell membranes; how it was run: as §4
[24] = AUC in Sprague-Dawley rat at 10 umol/kg, iv; assay type: ADME, organism-based; details: plasma; how it was run: as §1
[25] = Oral bioavailability in Sprague-Dawley rat at 30 umol/kg; assay type: ADME, organism-based; details: in vivo; how it was run: as §2
[26] = Displacement of radioligand from glutamate binding site of AMPA receptor in rat brain membrane; assay type: cell membranes; how it was run: as §4
[27] = Cmax in Sprague-Dawley rat at 30 umol/kg, po; assay type: ADME, organism-based; parameters: dose 30 umol/kg, route oral; details: in vivo; how it was run: as §2

T1 sequence (P41594 whole entry): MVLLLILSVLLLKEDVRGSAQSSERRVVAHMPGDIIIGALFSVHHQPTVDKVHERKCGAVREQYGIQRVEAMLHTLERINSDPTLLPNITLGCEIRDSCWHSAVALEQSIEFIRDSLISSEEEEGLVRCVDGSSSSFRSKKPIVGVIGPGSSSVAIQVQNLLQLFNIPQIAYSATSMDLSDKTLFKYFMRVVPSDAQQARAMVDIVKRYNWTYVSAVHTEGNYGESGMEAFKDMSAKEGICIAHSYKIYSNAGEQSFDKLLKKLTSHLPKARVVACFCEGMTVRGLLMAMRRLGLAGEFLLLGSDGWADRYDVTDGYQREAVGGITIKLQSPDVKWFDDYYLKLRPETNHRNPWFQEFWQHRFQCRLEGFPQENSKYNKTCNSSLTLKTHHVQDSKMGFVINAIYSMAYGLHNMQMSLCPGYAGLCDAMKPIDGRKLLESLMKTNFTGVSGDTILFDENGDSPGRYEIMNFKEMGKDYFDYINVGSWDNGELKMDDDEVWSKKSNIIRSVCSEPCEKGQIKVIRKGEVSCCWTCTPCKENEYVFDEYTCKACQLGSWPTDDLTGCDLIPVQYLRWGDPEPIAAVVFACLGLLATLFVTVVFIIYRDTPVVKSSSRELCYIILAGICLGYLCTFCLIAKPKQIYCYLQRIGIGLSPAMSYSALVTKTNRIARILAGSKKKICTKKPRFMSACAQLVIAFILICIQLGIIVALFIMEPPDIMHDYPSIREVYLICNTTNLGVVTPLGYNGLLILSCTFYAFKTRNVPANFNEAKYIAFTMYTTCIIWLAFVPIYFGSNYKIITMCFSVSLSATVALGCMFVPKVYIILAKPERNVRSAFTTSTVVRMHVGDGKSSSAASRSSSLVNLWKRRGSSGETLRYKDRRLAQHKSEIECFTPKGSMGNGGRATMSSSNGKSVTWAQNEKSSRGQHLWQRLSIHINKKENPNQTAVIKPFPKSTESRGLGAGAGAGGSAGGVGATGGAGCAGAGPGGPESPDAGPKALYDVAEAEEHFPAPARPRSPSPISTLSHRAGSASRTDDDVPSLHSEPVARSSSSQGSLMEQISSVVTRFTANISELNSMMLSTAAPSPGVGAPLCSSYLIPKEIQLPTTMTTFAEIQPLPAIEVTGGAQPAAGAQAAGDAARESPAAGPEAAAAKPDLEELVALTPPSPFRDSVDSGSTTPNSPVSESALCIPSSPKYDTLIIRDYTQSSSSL
Sequence of Metabotropic glutamate receptor 1 (Q13255 whole entry): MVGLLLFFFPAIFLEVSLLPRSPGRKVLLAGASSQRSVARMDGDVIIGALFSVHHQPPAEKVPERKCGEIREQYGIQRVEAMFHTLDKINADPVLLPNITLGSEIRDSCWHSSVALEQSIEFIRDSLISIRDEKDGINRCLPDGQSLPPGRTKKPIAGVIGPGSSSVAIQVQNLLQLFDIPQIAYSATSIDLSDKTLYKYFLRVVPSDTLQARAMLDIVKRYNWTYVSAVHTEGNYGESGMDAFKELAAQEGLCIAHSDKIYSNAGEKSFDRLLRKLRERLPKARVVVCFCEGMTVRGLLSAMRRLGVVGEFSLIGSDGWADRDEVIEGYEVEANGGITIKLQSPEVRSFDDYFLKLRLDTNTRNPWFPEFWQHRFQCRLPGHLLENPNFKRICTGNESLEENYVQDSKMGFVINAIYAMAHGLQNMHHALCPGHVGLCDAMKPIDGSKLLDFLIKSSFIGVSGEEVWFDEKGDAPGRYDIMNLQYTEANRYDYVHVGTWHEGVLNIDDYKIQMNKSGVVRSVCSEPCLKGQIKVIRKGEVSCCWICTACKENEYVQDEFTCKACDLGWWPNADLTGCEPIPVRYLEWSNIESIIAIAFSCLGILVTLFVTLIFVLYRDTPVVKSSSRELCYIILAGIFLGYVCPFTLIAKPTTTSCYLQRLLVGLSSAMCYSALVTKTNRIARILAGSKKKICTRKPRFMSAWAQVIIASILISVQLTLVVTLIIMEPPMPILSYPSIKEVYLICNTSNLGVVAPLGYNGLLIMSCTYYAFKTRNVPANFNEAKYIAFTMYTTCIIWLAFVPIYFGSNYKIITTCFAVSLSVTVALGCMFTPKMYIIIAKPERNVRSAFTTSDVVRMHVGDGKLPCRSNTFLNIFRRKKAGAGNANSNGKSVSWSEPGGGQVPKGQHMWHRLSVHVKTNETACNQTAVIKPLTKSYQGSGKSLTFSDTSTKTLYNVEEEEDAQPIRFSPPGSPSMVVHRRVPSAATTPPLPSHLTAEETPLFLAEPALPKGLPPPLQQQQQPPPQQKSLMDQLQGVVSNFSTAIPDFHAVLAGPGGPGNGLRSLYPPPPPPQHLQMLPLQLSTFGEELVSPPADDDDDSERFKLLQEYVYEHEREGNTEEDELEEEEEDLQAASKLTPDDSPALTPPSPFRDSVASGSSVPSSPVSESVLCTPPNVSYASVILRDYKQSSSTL
Sequence of Metabotropic glutamate receptor 5 (Rattus norvegicus, UniProt P31424) (P31424 whole entry): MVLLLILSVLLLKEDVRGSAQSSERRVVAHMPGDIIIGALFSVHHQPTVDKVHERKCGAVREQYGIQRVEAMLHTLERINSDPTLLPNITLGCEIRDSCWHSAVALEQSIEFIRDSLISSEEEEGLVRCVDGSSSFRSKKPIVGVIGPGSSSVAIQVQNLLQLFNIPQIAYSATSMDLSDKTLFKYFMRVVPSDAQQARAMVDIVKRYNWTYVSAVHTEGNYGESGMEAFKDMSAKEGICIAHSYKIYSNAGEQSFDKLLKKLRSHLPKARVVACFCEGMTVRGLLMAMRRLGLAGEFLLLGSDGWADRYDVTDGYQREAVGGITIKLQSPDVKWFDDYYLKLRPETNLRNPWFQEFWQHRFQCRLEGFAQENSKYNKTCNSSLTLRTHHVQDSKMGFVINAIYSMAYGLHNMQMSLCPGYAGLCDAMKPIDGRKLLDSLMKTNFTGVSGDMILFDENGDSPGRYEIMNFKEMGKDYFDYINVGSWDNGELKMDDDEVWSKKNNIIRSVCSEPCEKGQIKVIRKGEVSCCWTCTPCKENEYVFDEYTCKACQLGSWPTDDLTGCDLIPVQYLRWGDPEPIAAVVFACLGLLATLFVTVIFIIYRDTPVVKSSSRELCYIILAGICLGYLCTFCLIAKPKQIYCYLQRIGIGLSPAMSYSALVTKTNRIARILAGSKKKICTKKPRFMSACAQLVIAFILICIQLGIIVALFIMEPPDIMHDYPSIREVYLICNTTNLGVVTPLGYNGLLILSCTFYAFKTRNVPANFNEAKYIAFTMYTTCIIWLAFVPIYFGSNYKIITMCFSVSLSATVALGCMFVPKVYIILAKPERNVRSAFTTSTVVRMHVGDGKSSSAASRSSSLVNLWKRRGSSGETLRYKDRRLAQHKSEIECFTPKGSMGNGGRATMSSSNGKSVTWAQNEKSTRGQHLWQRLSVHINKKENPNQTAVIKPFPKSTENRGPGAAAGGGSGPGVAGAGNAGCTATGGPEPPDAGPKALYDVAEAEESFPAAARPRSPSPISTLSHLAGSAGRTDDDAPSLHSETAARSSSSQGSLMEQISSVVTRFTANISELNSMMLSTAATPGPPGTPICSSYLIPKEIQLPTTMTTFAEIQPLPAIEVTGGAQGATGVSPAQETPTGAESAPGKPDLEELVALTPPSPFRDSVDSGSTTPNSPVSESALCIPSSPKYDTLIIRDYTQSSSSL
Sequence of Metabotropic glutamate receptor 7 (Q14831 whole entry): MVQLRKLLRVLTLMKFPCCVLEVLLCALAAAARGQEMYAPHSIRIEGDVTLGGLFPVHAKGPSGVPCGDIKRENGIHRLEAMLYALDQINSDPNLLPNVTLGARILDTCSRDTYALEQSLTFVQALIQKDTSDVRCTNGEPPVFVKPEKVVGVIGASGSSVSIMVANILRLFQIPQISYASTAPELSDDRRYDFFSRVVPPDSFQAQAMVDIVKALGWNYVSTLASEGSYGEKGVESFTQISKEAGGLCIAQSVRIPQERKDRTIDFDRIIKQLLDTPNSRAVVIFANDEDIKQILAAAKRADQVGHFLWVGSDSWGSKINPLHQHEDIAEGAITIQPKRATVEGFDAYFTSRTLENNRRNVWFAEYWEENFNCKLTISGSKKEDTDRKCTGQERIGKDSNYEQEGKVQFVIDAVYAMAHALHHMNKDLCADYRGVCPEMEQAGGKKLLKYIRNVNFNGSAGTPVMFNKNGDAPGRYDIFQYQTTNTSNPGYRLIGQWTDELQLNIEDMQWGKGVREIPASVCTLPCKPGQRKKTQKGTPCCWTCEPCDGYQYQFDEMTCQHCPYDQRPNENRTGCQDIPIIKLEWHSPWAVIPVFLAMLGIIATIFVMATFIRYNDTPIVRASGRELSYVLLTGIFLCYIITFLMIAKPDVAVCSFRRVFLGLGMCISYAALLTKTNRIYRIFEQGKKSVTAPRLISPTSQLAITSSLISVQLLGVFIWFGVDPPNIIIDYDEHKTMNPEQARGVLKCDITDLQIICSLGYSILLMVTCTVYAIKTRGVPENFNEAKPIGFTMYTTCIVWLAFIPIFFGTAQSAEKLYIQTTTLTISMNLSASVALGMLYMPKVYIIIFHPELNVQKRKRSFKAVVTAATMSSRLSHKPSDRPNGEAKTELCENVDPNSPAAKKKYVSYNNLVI

IC50 [1]: 310 nM
SMILES: O=C(c1ccc(Nc2ccc(Cl)cc2)nc1)N1CCCCC1

IC50 [1]: 10000 nM
SMILES: O=C(c1ccc(Nc2ccccc2)nc1)N1CCCCC1

microsomal CLint [2]: 643 µL/min/mg
solubility [3]: 95 µg/mL (≈ 265 µM)
microsomal CLint [4]: 322 µL/min/mg
SMILES: CC[C@@H]1CCCN(C(=O)c2cnc(Nc3ccc(C)nc3)c(Cl)c2)C1

IC50 [1]: > 10000 nM
SMILES: CC1CCCN(C(=O)c2ccc(Oc3ccc(Cl)cc3)nc2)C1 (configuration not stated)

IC50 [1]: 720 nM
SMILES: CC1CCCN(C(=O)c2ccc(Nc3ccc(Cl)cc3)nn2)C1 (configuration not stated)

IC50 [1]: > 10000 nM
SMILES: O=C(c1ccc(NC2CCCCC2)nc1)N1CCCCC1

microsomal CLint [2]: 68 µL/min/mg
solubility [3]: 499 µg/mL (≈ 1450 µM)
IC50 [1]: 1400 nM
microsomal CLint [4]: 39 µL/min/mg
SMILES: Cc1ccc(Nc2ncc(C(=O)N3CCCC[C@@H]3C)cc2Cl)cn1

IC50 [1]: 420 nM
SMILES: Cc1ccc(Nc2ccc(C(=O)N3CCCCC3)cn2)cn1

IC50 [5]: 90 nM
microsomal CLint [2]: 220 µL/min/mg
solubility [3]: 122 µg/mL (≈ 340 µM)
IC50 [1]: 110 nM
microsomal CLint [4]: 138 µL/min/mg
SMILES: CCC1CCCCN1C(=O)c1cnc(Nc2ccc(C)nc2)c(Cl)c1 (racemic)

IC50 [1]: > 10000 nM
SMILES: O=C(c1ccc(Nc2cccc(Cl)c2)nc1)N1CCCCC1

IC50 [1]: 430 nM
SMILES: CC1CCCCN1C(=O)c1ccc(Nc2ccc(Cl)cc2)nc1 (racemic)

microsomal CLint [2]: 38 µL/min/mg
microsomal CLint [4]: 60 µL/min/mg
SMILES: Cc1ccc(Nc2ncc(C(=O)N3CCCC(C)C3)cc2Cl)cn1 (racemic)

IC50 [5]: 16 nM
microsomal CLint [2]: 885 µL/min/mg
solubility [3]: < 3 µg/mL
IC50 [1]: 90 nM
microsomal CLint [4]: 224 µL/min/mg
SMILES: CCCC1CCCCN1C(=O)c1cnc(Nc2ccc(C)nc2)c(Cl)c1 (racemic)

IC50 [1]: 980 nM
SMILES: CC1CCCN(C(=O)c2cnc(Nc3ccc(Cl)cc3)nc2)C1 (configuration not stated)

IC50 [1]: > 10000 nM
SMILES: O=C(c1cnc(Nc2ccc(Cl)cc2)cn1)N1CCCCC1

IC50 [1]: 1600 nM
SMILES: CC1CCCN(C(=O)c2ccc(Nc3ccc(Cl)cc3)cc2)C1 (configuration not stated)

IC50 [1]: 530 nM
SMILES: CC1CCCN(C(=O)c2ccc(Nc3ccc(Cl)cc3)nc2)C1 (racemic)

IC50 [1]: 2300 nM
SMILES: Cc1ccc(Nc2ccc(C(=O)N3CCCCC3)cn2)cc1

IC50 [1]: 2300 nM
SMILES: O=C(c1ccc(Nc2ccc(Cl)cc2)nc1)N1CCCCCCC1

IC50 [1]: > 10000 nM
SMILES: O=C(c1ccc(Nc2ccc(Cl)c(Cl)c2)nc1)N1CCCCC1

IC50 [1]: > 10000 nM
SMILES: CC1CCCN(C(=O)c2cc(Nc3ccc(Cl)cc3)[nH]n2)C1 (configuration not stated)

IC50 [5]: 430 nM
microsomal CLint [2]: 73 µL/min/mg
solubility [3]: 216 µg/mL (≈ 626 µM)
IC50 [1]: 240 nM
microsomal CLint [4]: 44 µL/min/mg
SMILES: Cc1ccc(Nc2ncc(C(=O)N3CCCC[C@H]3C)cc2Cl)cn1

IC50 [1]: 5400 nM
SMILES: O=C(c1ccc(Nc2ccc(Cl)cc2)nc1)N1CCCC1

IC50 [1]: 95 nM
SMILES: CC1CCCN(C(=O)c2cnc(Nc3ccc(Cl)cc3)c(Cl)c2)C1 (configuration not stated)

IC50 [1]: 2300 nM
SMILES: O=C(c1ccc(Nc2ccc(F)cc2)nc1)N1CCCCC1

IC50 [1]: 2100 nM
SMILES: COc1cc(C(=O)N2CCCCC2)cnc1Nc1ccc(Cl)cc1

IC50 [5]: 5 nM
microsomal CLint [2]: 637 µL/min/mg
solubility [3]: < 3 µg/mL
IC50 [1]: 136 nM
microsomal CLint [4]: 227 µL/min/mg
SMILES: CCCCC1CCCCN1C(=O)c1cnc(Nc2ccc(C)nc2)c(Cl)c1 (racemic)

IC50 [1]: 250 nM
SMILES: O=C(c1ccc(Nc2ccc(Cl)cc2)nc1)N1CCCCCC1

IC50 [1]: > 10000 nM
SMILES: Cc1cccc(Nc2ccc(C(=O)N3CCCCC3)cn2)n1

IC50 [1]: 10000 nM
SMILES: O=C(c1ccc(Nc2ccc(Cl)cn2)nc1)N1CCCCC1

microsomal CLint [2]: 417 µL/min/mg
solubility [3]: 15 µg/mL (≈ 41.8 µM)
microsomal CLint [4]: 171 µL/min/mg
SMILES: CCC1CCCN(C(=O)c2cnc(Nc3ccc(C)nc3)c(Cl)c2)C1 (racemic)

IC50 [1]: 460 nM
SMILES: CCN(CC)C(=O)c1ccc(Nc2ccc(Cl)cc2)nc1

IC50 [1]: > 10000 nM
SMILES: CN(c1ccc(Cl)cc1)c1ccc(C(=O)N2CCCCC2)cn1

microsomal CLint [2]: 687 µL/min/mg
solubility [3]: < 3 µg/mL
microsomal CLint [4]: 174 µL/min/mg
SMILES: CC[C@H]1CCCN(C(=O)c2cnc(Nc3ccc(C)nc3)c(Cl)c2)C1

IC50 [5]: 36 nM
Ki [6]: 30 nM
MRT [7]: 54 min
Tmax [8]: 15 min
Kp [9]: 1.36
IC50 [10]: > 10000 nM
clearance [11]: 37.2 mL/min/kg
half-life [12]: 18 min
microsomal CLint [2]: 87 µL/min/mg
IC50 [13]: > 10000 nM
Ki [14]: 38 nM
Vd [15]: 2 L/kg
IC50 [16]: > 10000 nM
Drug uptake (Brain): 127 pmol/g
AUC [18]: 7.23 µM·h
half-life [19]: 54 min
solubility [3]: 58 µg/mL (≈ 162 µM)
IC50 [1]: 32 nM
IC50 [22]: > 10000 nM
Kp [23]: 1.3
microsomal CLint [4]: 89 µL/min/mg
IC50 (Glutamate NMDA receptor): > 10000 nM
AUC [24]: 4.48 µM·h
bioavailability [25]: 54%
IC50 [26]: > 10000 nM
Cmax [27]: 1230 nM
SMILES: CC[C@@H]1CCCCN1C(=O)c1cnc(Nc2ccc(C)nc2)c(Cl)c1
Activity (Mus musculus): Active
Activity (Rattus norvegicus [17]): Active
Activity (Rattus norvegicus [20]): Dose-dependent effect
Activity (Rattus norvegicus [21]): inactive

IC50 [1]: > 10000 nM
SMILES: O=C(NC1CCCCC1)c1ccc(Nc2ccc(Cl)cc2)nc1

IC50 [1]: 1800 nM
SMILES: COc1ccc(Nc2ccc(C(=O)N3CCCCC3)cn2)cc1

IC50 [1]: > 10000 nM
SMILES: O=C(c1ccc(Nc2ccccc2Cl)nc1)N1CCCCC1

IC50 [5]: 360 nM
microsomal CLint [2]: 190 µL/min/mg
solubility [3]: 56 µg/mL (≈ 156 µM)
IC50 [1]: 390 nM
microsomal CLint [4]: 216 µL/min/mg
SMILES: CC[C@H]1CCCCN1C(=O)c1cnc(Nc2ccc(C)nc2)c(Cl)c1

microsomal CLint [2]: 48 µL/min/mg
solubility [3]: 150 µg/mL (≈ 453 µM)
microsomal CLint [4]: 33 µL/min/mg
SMILES: Cc1ccc(Nc2ncc(C(=O)N3CCCCC3)cc2Cl)cn1

IC50 [1]: 2300 nM
SMILES: CC1CCN(C(=O)c2ccc(Nc3ccc(Cl)cc3)nc2)CC1
